Published values from different studies.
Each line is one published result; the experiments were not run side by side.
Target: Aurora kinase B (AURKB, Homo sapiens, UniProt Q96GD4)

CO[C@@H](C)c1c(Nc2ccc([C@@H](N(C)C(=O)C3CCS(=O)(=O)CC3)C(F)(F)F)cc2)cnc2cc(Cl)nn12
remaining binding (cell-free assay; competition with immobilised ligand; 1 µM): 74%

CN(C)C1CCN(CC#Cc2nn(C3CCCC3)c3nc(NCc4ccccc4)ncc23)C1 (stereo not drawn)
inhibition (enzyme activity; inhibitor; FRET; 0.1 µM): 8%

Cc1nn(CC(F)(F)F)cc1Nc1ncc(C2CC2)c(NCCc2c[nH]cn2)n1
remaining activity (enzyme activity; inhibitor; radiometric; 1 µM): 82%

Cc1ccc(NC(=O)c2ccc(C)c(C(F)(F)F)c2)cc1C#Cc1nn(C2CCC(O)CC2)c2ncnc(N)c12 (stereo not drawn)
remaining signal (cell-free assay; inhibitor; 10 µM): 475%

CS(=O)(=O)Nc1cccc(-c2csc(NC(=O)CSc3nc4nccnc4c(=O)n3CCc3ccccc3)n2)c1
inhibition (enzyme activity; inhibitor; 10 µM): -11%

c1cc(CN2CCOCC2)cc(Nc2ncc(C3CC3)c(NCCc3c[nH]cn3)n2)c1
remaining activity (enzyme activity; inhibitor; radiometric; 1 µM): 2%

C=CC(=O)Nc1cc(Nc2nccc(Nc3cc(Cl)c(F)cc3C(C)(C)O)n2)c(OC)cc1N1CC[C@@H](N(C)C)C1
inhibition (enzyme activity; inhibitor; 1 µM): 10%

COc1cc(/C=C/C(=O)CC(=O)/C=C/c2ccc(O)c(OC)c2)ccc1O
activity vs control (enzyme activity; inhibitor; 1 µM): 79%

Cc1nn(CC(F)(F)F)cc1Nc1ncc(Br)c(NCCc2cnc[nH]2)n1
remaining activity (enzyme activity; inhibitor; radiometric; 1 µM): 22%

CN1CC(Oc2cnc(C#N)cc2-c2ccn3nc(NC(=O)C4CC4)cc3c2)C1
inhibition (enzyme activity; inhibitor; 1 µM): 1%

NS(=O)(=O)c1ccc(CNc2ccnc(Nc3cccc(CN4CCOCC4)c3)n2)cc1
remaining activity (enzyme activity; inhibitor; radiometric; 1 µM): 48%

COc1cccc(CNC(=O)c2nc3scc(COCc4ccc(C(=O)O)cc4)c3c(=O)[nH]2)c1
remaining binding (cell-free assay; competition with immobilised ligand; 1 µM): 71.3%

C#Cc1cccc(Nc2ncnc3cc(OCCOC)c(OCCOC)cc23)c1
activity vs control (enzyme activity; inhibitor; 0.5 µM): 74.7%

CN(C)CC#Cc1ccc(OCCCc2sc(N3CCc4cccc(C(=O)Nc5nc6ccccc6s5)c4C3)nc2C(=O)O)c(F)c1
remaining binding (cell-free assay; competition with immobilised ligand; 1 µM): 79%

O=C1c2ccccc2-c2n[nH]c3cccc1c23
activity vs control (enzyme activity; inhibitor; 0.5 µM): 14.9%

C[C@H](c1cccc(C#N)c1)n1cc(Cl)cc(C(N)=O)c1=N
remaining binding (cell-free assay; competition with immobilised ligand; 1 µM): 100%

COc1cc2nccc(Oc3ccc(NC(=O)c4c5n(n(-c6ccc(F)cc6)c4=O)CCCC5)cc3)c2cc1OC
inhibition (enzyme activity; inhibitor; 0.1 µM): 60%

CCC(=O)N[C@@H]1CC[C@H](C(=O)N(C)c2ccc(-c3nc4ccccc4o3)cc2)C1
remaining binding (cell-free assay; competition with immobilised ligand; 1 µM): 96%

CN(C)S(=O)(=O)c1ccc2c(c1)/C(=C/c1cc3c([nH]1)CCCC3)C(=O)N2
remaining signal (cell-free assay; 0.5 µM): 11%

CC(=O)c1c(NS(C)(=O)=O)c2cc(-c3ccc(Cl)cc3)c(-c3ccc(Cl)cc3Cl)nc2n(C)c1=O
remaining binding (cell-free assay; competition with immobilised ligand; 1 µM): 100%

Cc1cc(NC(=O)c2cccc3cc(-c4cccc5[nH]nc(N)c45)ccc23)ccc1F
activity vs control (enzyme activity; inhibitor; 0.1 µM): 12%
